# System: Fibroblast
# Assay: Multiplex assay against human fibroblast
# Assay type: toxicity, cell-based
# Method in brief: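 Cells stained live at seeding with Hoechst33342, BioTracker Green Microtubule Cytoskeleton Dye, MitoTracker Red and Annexin V Alexa Fluor 680 were imaged on a CQ1 microscope at 37°C and 5% CO2 after compound addition. Their classification by CellPathfinder machine-learning gating ran from Hoechst high-intensity objects versus normal cells, to healthy, pyknosed or fragmented nuclei among normal cells, to mitotic or apoptotic among pyknosed cells. Tubulin, mitochondrial-mass and membrane-permeability phenotypes are per cents of healthy-nucleus cells.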
# [1] = 12 h, 1 µM, compound concentration 1 uM, replicate 1
# [2] = 12 h, 1 µM, compound concentration 1 uM, replicate 2
# [3] = 12 h, 10 µM, compound concentration 10 uM, replicate 1
# [4] = 12 h, 10 µM, compound concentration 10 uM, replicate 2
# [5] = 24 h, 1 µM, compound concentration 1 uM, replicate 1
# [6] = 24 h, 1 µM, compound concentration 1 uM, replicate 2
# [7] = 24 h, 10 µM, compound concentration 10 uM, replicate 1
# [8] = 24 h, 10 µM, compound concentration 10 uM, replicate 2
# [9] = 48 h, 1 µM, compound concentration 1 uM, replicate 1
# [10] = 48 h, 1 µM, compound concentration 1 uM, replicate 2
# [11] = 48 h, 10 µM, compound concentration 10 uM, replicate 1
# [12] = 48 h, 10 µM, compound concentration 10 uM, replicate 2
structure (smiles),measurement,setting,value
Cc1cccc(CN2CCN(C(c3ccccc3)c3ccc(Cl)cc3)CC2)c1.Cl.Cl (stereo not given),Population Apoptotic (%),[1],64%
same,Population Fragmented Nuclei (%),[1],22%
same,Population Healthy Nuclei (%),[1],48%
same,Population Hoechst High Intensity Objects (%),[1],22%
same,Population Membrane Permeable-Phenotype (%),[1],34%
same,Population Mitochondria Different-Phenotype (%),[1],8%
same,Population Mitotic Cells (%),[1],35%
same,Population Normal (%),[1],77%
same,Population Pyknosed Nuclei (%),[1],29%
same,Population Tubulin-Different-Phenotype (%),[1],44%
same,Total Cell Count,[1],134
same,Population Apoptotic (%),[2],0%
same,Population Fragmented Nuclei (%),[2],16%
same,Population Healthy Nuclei (%),[2],79%
same,Population Hoechst High Intensity Objects (%),[2],8%
same,Population Membrane Permeable-Phenotype (%),[2],4%
same,Population Mitochondria Different-Phenotype (%),[2],26%
same,Population Mitotic Cells (%),[2],100%
same,Population Normal (%),[2],91%
same,Population Pyknosed Nuclei (%),[2],3%
same,Population Tubulin-Different-Phenotype (%),[2],23%
same,Total Cell Count,[2],48
same,Population Apoptotic (%),[3],61%
same,Population Fragmented Nuclei (%),[3],26%
same,Population Healthy Nuclei (%),[3],38%
same,Population Hoechst High Intensity Objects (%),[3],11%
same,Population Membrane Permeable-Phenotype (%),[3],15%
same,Population Mitochondria Different-Phenotype (%),[3],45%
same,Population Mitotic Cells (%),[3],38%
same,Population Normal (%),[3],88%
same,Population Pyknosed Nuclei (%),[3],34%
same,Population Tubulin-Different-Phenotype (%),[3],90%
same,Total Cell Count,[3],127
same,Population Apoptotic (%),[4],50%
same,Population Fragmented Nuclei (%),[4],14%
same,Population Healthy Nuclei (%),[4],72%
same,Population Hoechst High Intensity Objects (%),[4],6%
same,Population Membrane Permeable-Phenotype (%),[4],6%
same,Population Mitochondria Different-Phenotype (%),[4],61%
same,Population Mitotic Cells (%),[4],50%
same,Population Normal (%),[4],93%
same,Population Pyknosed Nuclei (%),[4],13%
same,Population Tubulin-Different-Phenotype (%),[4],47%
same,Total Cell Count,[4],58
same,Population Apoptotic (%),[5],75%
same,Population Fragmented Nuclei (%),[5],21%
same,Population Healthy Nuclei (%),[5],56%
same,Population Hoechst High Intensity Objects (%),[5],26%
same,Population Membrane Permeable-Phenotype (%),[5],34%
same,Population Mitochondria Different-Phenotype (%),[5],5%
same,Population Mitotic Cells (%),[5],25%
same,Population Normal (%),[5],73%
same,Population Pyknosed Nuclei (%),[5],21%
same,Population Tubulin-Different-Phenotype (%),[5],40%
same,Total Cell Count,[5],125
same,Population Apoptotic (%),[6],80%
same,Population Fragmented Nuclei (%),[6],18%
same,Population Healthy Nuclei (%),[6],73%
same,Population Hoechst High Intensity Objects (%),[6],10%
same,Population Membrane Permeable-Phenotype (%),[6],11%
same,Population Mitochondria Different-Phenotype (%),[6],13%
same,Population Mitotic Cells (%),[6],20%
same,Population Normal (%),[6],89%
same,Population Pyknosed Nuclei (%),[6],8%
same,Population Tubulin-Different-Phenotype (%),[6],22%
same,Total Cell Count,[6],47
same,Population Apoptotic (%),[7],66%
same,Population Fragmented Nuclei (%),[7],29%
same,Population Healthy Nuclei (%),[7],44%
same,Population Hoechst High Intensity Objects (%),[7],14%
same,Population Membrane Permeable-Phenotype (%),[7],16%
same,Population Mitochondria Different-Phenotype (%),[7],40%
same,Population Mitotic Cells (%),[7],33%
same,Population Normal (%),[7],85%
same,Population Pyknosed Nuclei (%),[7],26%
same,Population Tubulin-Different-Phenotype (%),[7],86%
same,Total Cell Count,[7],132
same,Population Apoptotic (%),[8],11%
same,Population Fragmented Nuclei (%),[8],10%
same,Population Healthy Nuclei (%),[8],77%
same,Population Hoechst High Intensity Objects (%),[8],5%
same,Population Membrane Permeable-Phenotype (%),[8],5%
same,Population Mitochondria Different-Phenotype (%),[8],63%
same,Population Mitotic Cells (%),[8],88%
same,Population Normal (%),[8],94%
same,Population Pyknosed Nuclei (%),[8],12%
same,Population Tubulin-Different-Phenotype (%),[8],45%
same,Total Cell Count,[8],67
same,Population Apoptotic (%),[9],66%
same,Population Fragmented Nuclei (%),[9],30%
same,Population Healthy Nuclei (%),[9],58%
same,Population Hoechst High Intensity Objects (%),[9],18%
same,Population Membrane Permeable-Phenotype (%),[9],20%
same,Population Mitochondria Different-Phenotype (%),[9],3%
same,Population Mitotic Cells (%),[9],33%
same,Population Normal (%),[9],81%
same,Population Pyknosed Nuclei (%),[9],10%
same,Population Tubulin-Different-Phenotype (%),[9],30%
same,Total Cell Count,[9],136
same,Population Apoptotic (%),[10],87%
same,Population Fragmented Nuclei (%),[10],24%
same,Population Healthy Nuclei (%),[10],68%
same,Population Hoechst High Intensity Objects (%),[10],9%
same,Population Membrane Permeable-Phenotype (%),[10],6%
same,Population Mitochondria Different-Phenotype (%),[10],7%
same,Population Mitotic Cells (%),[10],12%
same,Population Normal (%),[10],90%
same,Population Pyknosed Nuclei (%),[10],7%
same,Population Tubulin-Different-Phenotype (%),[10],44%
same,Total Cell Count,[10],124
same,Population Apoptotic (%),[11],57%
same,Population Fragmented Nuclei (%),[11],39%
same,Population Healthy Nuclei (%),[11],54%
same,Population Hoechst High Intensity Objects (%),[11],12%
same,Population Membrane Permeable-Phenotype (%),[11],16%
same,Population Mitochondria Different-Phenotype (%),[11],25%
same,Population Mitotic Cells (%),[11],42%
same,Population Normal (%),[11],87%
same,Population Pyknosed Nuclei (%),[11],6%
same,Population Tubulin-Different-Phenotype (%),[11],79%
same,Total Cell Count,[11],124
same,Population Apoptotic (%),[12],50%
same,Population Fragmented Nuclei (%),[12],42%
same,Population Healthy Nuclei (%),[12],52%
same,Population Membrane Permeable-Phenotype (%),[12],9%
same,Population Mitochondria Different-Phenotype (%),[12],34%
same,Population Mitotic Cells (%),[12],50%
same,Population Pyknosed Nuclei (%),[12],5%
same,Population Tubulin-Different-Phenotype (%),[12],88%
same,Total Cell Count,[12],133

# Source: ChEMBL document CHEMBL4689842, “EUbOPEN Chemogenomics Library wave 1” (2021)
